Test results from article PMC10947042 (Chemmedchem, 2022).
Values belong to the molecule of their own block, whether it stands above or below them.

Assays:
[1] = Solubility in the buffer solution; type: physicochemical
[2] = Rat blood plasma stability; type: in vitro ADME; settings: 5 % rat blood plasma, Figure 3E
Swiss 3T3 cells = experiment: Receptor-mediated endocytosis assay, Swiss 3T3 cells; type: cell-based
In short: (§1)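 Cells grown in DMEM/10 % FCS, then serum‑free DMEM for 16 h. Compound added 30 min (final DMSO ≤1 %), then Tfn‑TxR (final 5.0 μg/mL) or EGF‑TxR (final 1.0 μg/mL) as applicable, 10 min at 37 °C. Surface ligand stripped with ice‑cold acid wash (pH 2.8), 4 % PFA fix, DAPI stain, fluorescence microscopy. Quantified as integrated intensity per cell, % of vehicle control.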

HER14 cells = experiment: Receptor-mediated endocytosis assay, HER14 cells; type: cell-based
In short: as §1

B104 cells = experiment: Receptor-mediated endocytosis assay, B104 cells; type: cell-based
In short: as §1

A431 cells = experiment: Receptor-mediated endocytosis assay, A431 cells; type: cell-based; settings: 30 μM, data not shown
B35 cells = experiment: Receptor-mediated endocytosis assay, B35 cells; type: cell-based
In short: as §1

HeLa cells = experiment: Receptor-mediated endocytosis assay, HeLa cells; type: cell-based
In short: as §1

dynamin I [3] = experiment: Malachite Green GTPase assay, dynamin I; type: biochemical, sheep; settings: increasing GTP or phospholipid (PS) concentration, Figure 2
In short: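 GTP 0.3 mM, PS liposomes ~4 μg/ml (GTP or PS varied). Compound present; 30 min, 37 °C; EDTA stop; malachite green A650 against phosphate standard. Basal subtracted; Michaelis‑Menten and Lineweaver‑Burk fits.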

COS7 cells = experiment: Receptor-mediated endocytosis assay, COS7 cells; type: cell-based; settings: at up to 300 μM
In short: as §1

dynamin I [4] = settings: read-out: IC50 for dynamin I inhibition; in vitro dynamin I GTPase; cited from earlier work
dyn II = settings: read-out: dyn II IC50; cited from earlier work

SMILES: CC(=O)Oc1ccc(C=C(C#N)C(=O)NCCCNC(=O)C(C#N)=Cc2ccc(OC(C)=O)c(OC(C)=O)c2)cc1OC(C)=O [Compound 3, Acetic acid 2‐acetoxy‐5‐(2‐cyano‐2‐{3‐[2‐cyano‐3‐(3,4‐diacetoxyphenyl)acryloylamino]propylcarbamoyl}vinyl)phenyl ester]
solubility in the buffer solution / under physiological conditions [1]: insoluble

time until hydrolysis was complete [2]: ≈ 60 min
SMILES: CCC(=O)Oc1ccc(C=C(C#N)C(=O)NCCCNC(=O)C(C#N)=Cc2ccc(OC(=O)CC)c(OC(=O)CC)c2)cc1OC(=O)CC [Compound 4, Propionic acid 5‐(2‐{3‐[3‐(3,4‐bis‐propionyloxyphenyl)‐2‐cyanoacryloylamino]propylcarbamoyl}‐2‐cyanovinyl)‐2‐propionyloxyphenyl ester]
transferrin and EGF uptake (where applicable) (Swiss 3T3 cells; 30 μM, data not shown): inhibited transferrin and EGF uptake
transferrin and EGF uptake (where applicable) (HER14 cells; 30 μM, data not shown): inhibited transferrin and EGF uptake
transferrin and EGF uptake (where applicable) (B104 cells; 30 μM, data not shown): inhibited transferrin and EGF uptake
transferrin and EGF uptake (where applicable) (A431 cells): inhibited transferrin and EGF uptake
transferrin and EGF uptake (where applicable) (B35 cells; 30 μM, data not shown): inhibited transferrin and EGF uptake
effect on EGF‐TxR uptake (CME) (HeLa cells; 30 μM): marked reduction in CME

solubility in the buffer solution / under physiological conditions [1]: insoluble
SMILES: CCCCCC(=O)Oc1ccc(C=C(C#N)C(=O)NCCCNC(=O)C(C#N)=Cc2ccc(OC(=O)CCCCC)c(OC(=O)CCCCC)c2)cc1OC(=O)CCCCC [Compound 8, Hexanoic acid 5‐(2‐{3‐[3‐(3,4‐bis‐hexanoyloxyphenyl)‐2‐cyanoacryloylamino]‐propylcarbamoyl}‐2‐cyanovinyl)‐2‐hexanoyloxyphenyl ester]

solubility in the buffer solution / under physiological conditions [1]: insoluble
SMILES: CC(C)(C)C(=O)Oc1ccc(C=C(C#N)C(=O)NCCCNC(=O)C(C#N)=Cc2ccc(OC(=O)C(C)(C)C)c(OC(=O)C(C)(C)C)c2)cc1OC(=O)C(C)(C)C [Compound 9, 2,2‐Dimethylpropionic acid 5‐[2‐(3‐{3‐[3,4‐bis‐(2,2‐dimethylpropionyloxy)phenyl]‐2‐cyanoacryloylamino}propylcarbamoyl)‐2‐cyanovinyl]‐2‐(2,2‐dimethylpropionyloxy)phenyl ester]

mode of dynamin inhibition (dynamin I [3]): non‐GTP and non‐lipid dependent manner
SMILES: N#CC(=Cc1ccc(O)c(O)c1)C(=O)NCCCNC(=O)C(C#N)=Cc1ccc(O)c(O)c1 [Compound 2, 2‐Cyano‐N‐{3‐[2‐cyano‐3‐(3,4‐dihydroxyphenyl)acryloylamino]propyl}‐3‐(3,4‐dihydroxyphenyl)acrylamide]
endocytosis block (TxR‐Tfn uptake) (Swiss 3T3 cells; 100 μM): essentially complete
endocytosis block (HER14 cells; 100 μM, not shown): essentially complete
endocytosis block (B104 cells; 100 μM, not shown): essentially complete
endocytosis block (B35 cells; at up to 300 μM): largely ineffective
effect on EGF‐TxR uptake (CME) (HeLa cells; 100 μM): no effect on CME
endocytosis block (HeLa cells; at up to 300 μM): largely ineffective
endocytosis block (COS7 cells): largely ineffective
IC50 (dynamin I [4]): 1.7 ± 2 µM
IC50 (dyn II): 0.5 µM
